Results reported in ChEMBL document CHEMBL4354867, “Validation and Characterization of Five Distinct Novel Inhibitors of Human Cytomegalovirus” (J Med Chem, 2020).
Calls of active or inactive are those of the source. The rule behind the calls is not given here.

How the values were obtained:
Type in all cases: functional, organism-based
[1] = tested on: Human betaherpesvirus 5; assay: Inhibition of viral protein expression in HCMV Towne infected in human HFF cells assessed as reduction in UL84 expression at 3 uM treated with compound following viral infection at MOI of 1 PFU/cell measured at 72 hrs post infection by Western blot analysis; conditions: strain Towne
Summary of the method: (§1)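 HFFs infected with HCMV Towne (MOI 1), then treated with compound. Lysates taken at 72 hpi, equal protein loaded on 8–10% Tris-glycine SDS-PAGE and transferred to PVDF. Primary antibodies overnight at 4 °C, HRP secondary, chemiluminescent detection; β-actin as loading control.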

[2] = tested on: Human betaherpesvirus 5; assay: Inhibition of viral protein expression in HCMV Towne infected in human HFF cells assessed as reduction in UL84 expression at 3 uM treated with compound for 24 hrs followed by viral infection at MOI of 1 PFU/cell measured at 72 hrs post infection by Western blot analysis; conditions: strain Towne
Summary of the method: (§2)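 HFFs pretreated with compound, then infected with HCMV Towne at MOI 1, 0.1 or 0.01. Viral proteins in cell lysates detected at 72 hpi by SDS-PAGE (8–10%), PVDF transfer and chemiluminescent immunoblot. Images from a representative experiment.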

[3] = tested on: Human betaherpesvirus 5; assay: Antiviral activity against HCMV Towne infected in human HFF cells assessed as reduction in plaque formation treated with compound following viral infection at MOI of 1 PFU/cell and measured at 10 days post-infection in presence of letermovir by crystal violet staining based assay; conditions: Human betaherpesvirus 5, strain Towne, 240 h
[4] = tested on: Human gammaherpesvirus 4; assay: Antiviral activity against EBV infected in human AKATA cells assessed as reduction in IgG-induced lytic virus replication measured at 48 hrs post-lytic induction by qRT-PCR analysis; conditions: human gammaherpesvirus 4, 48 h; read-out: EC50
[5] = tested on: Human betaherpesvirus 5; assay: Inhibition of viral protein expression in HCMV Towne infected in human HFF cells assessed as reduction in UL44 expression at 3 uM treated with compound for 24 hrs followed by viral infection at MOI of 1 PFU/cell measured at 72 hrs post infection by Western blot analysis; conditions: strain Towne; summary of the method: as §2
[6] = tested on: Human betaherpesvirus 5; assay: Antiviral activity against pp28-luciferase expressing HCMV Towne infected in human HFF cells assessed as reduction in viral entry by measuring viral replication at 1 to 10 uM treated with compound for 24 hrs followed by viral infection at MOI of 0.01 to 1 PFU/cell measured at 72 hrs post infection by luciferase reporter gene assay; conditions: strain Towne
Summary of the method: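 HFFs pretreated 24 h with compound, then infected with pp28-luciferase recombinant Towne HCMV (luciferase under the UL99 late promoter) at MOI 1, 0.1 or 0.01. Luciferase measured in cell lysates after 3 days. Triplicate values, mean ± SD.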

[7] = tested on: Human betaherpesvirus 5; assay: Inhibition of viral protein expression in HCMV Towne infected in human HFF cells assessed as reduction in pp65 expression at 3 uM treated with compound for 24 hrs followed by viral infection at MOI of 1 PFU/cell measured at 72 hrs post infection by Western blot analysis; conditions: strain Towne; summary of the method: as §2
[8] = tested on: Human betaherpesvirus 5; assay: Antiviral activity against GCV-resistant HCMV Towne infected in human HFF cells assessed as reduction in plaque formation treated with compound following viral infection and incubated for 8 to 10 days by crystal violet staining based assay; conditions: Human betaherpesvirus 5, strain Towne
[9] = tested on: Human betaherpesvirus 5; assay: Inhibition of viral protein expression in HCMV Towne infected in human HFF cells assessed as reduction in IE2 expression at 3 uM treated with compound following viral infection at MOI of 1 PFU/cell measured at 72 hrs post infection by Western blot analysis; conditions: strain Towne; summary of the method: as §1

For `COc1ccc(Cl)cc1C(=O)Nc1ccc(NC(=O)c2ccco2)cc1`, the inhibition [1] was “inactive”, the inhibition [2] was “inactive” and the EC50 [3] was 320 nM. The EC50 [4] was over 10000 nM, the inhibition [5] was “inactive” and the Activity [6] was “Active”. For the same compound, the inhibition [7] was “inactive”, the EC50 [8] was 250 nM and the inhibition [9] was “inactive”.
